According to ChEMBL document CHEMBL4152221, “Synthesis and structure-activity relationship of furoquinolinediones as inhibitors of Tyrosyl-DNA phosphodiesterase 2 (TDP2)” (Eur J Med Chem, 2018):
Calls of active or inactive are those of the source.

Assays:
[1] = target: T1, Tyrosyl-DNA phosphodiesterase 2 (Homo sapiens, UniProt O95551); test: (§1) Inhibition of recombinant human TDP2 using TY18 (alpha-[32P]-cordycepin-3'-labeled) as substrate after 15 mins by PAGE analysis
T1 sequence (O95551 whole entry): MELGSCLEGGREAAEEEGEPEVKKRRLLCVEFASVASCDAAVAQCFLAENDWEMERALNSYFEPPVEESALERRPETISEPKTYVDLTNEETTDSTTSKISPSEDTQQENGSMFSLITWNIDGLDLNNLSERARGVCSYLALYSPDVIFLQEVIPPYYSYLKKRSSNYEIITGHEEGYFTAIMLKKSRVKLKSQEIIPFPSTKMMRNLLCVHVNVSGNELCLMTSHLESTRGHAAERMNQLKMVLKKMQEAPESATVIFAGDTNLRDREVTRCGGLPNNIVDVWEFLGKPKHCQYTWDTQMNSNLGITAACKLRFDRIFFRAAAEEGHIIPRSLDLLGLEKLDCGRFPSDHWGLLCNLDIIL
How it was run: (§2)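 32P-cordycepin-3'-labeled TY18 substrate at 1 nM with 25 pM recombinant human TDP2, 15 min at room temperature. Buffer: 50 mM Tris-HCl pH 7.5, 80 mM KCl, 5 mM MgCl2, 0.1 mM EDTA, 1 mM DTT, 40 μg/mL BSA, 0.01% Tween 20. Six or eight three-fold dilutions up to 111 μM. Gel densitometry; IC50 is mean ± SD of ≥3 independent experiments. Positive control: SV-163.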

[2] = target: T1, Tyrosyl-DNA phosphodiesterase 2; test: Inhibition of human TDP2 expressed in TDP2 deficient chicken DT40 whole cell extracts using TY19 DNA as substrate after 15 mins by PAGE analysis
How it was run: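 Extract from 1×10^7 TDP2-knockout DT40 cells complemented with human TDP2, lysed 15 min on ice, spun at 12000 g for 10 min, stored at -80 °C. TY19 substrate at 1 nM with 5 μg/mL extract, ±inhibitor, 15 min at room temperature in LMP2 buffer. Gel densitometry. IC50 is mean ± SD of ≥3 independent experiments.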

[3] = target: T2, Tyrosyl-DNA phosphodiesterase 1 (Homo sapiens, UniProt Q9NUW8); test: Inhibition of recombinant TDP1 (unknown origin) using 5'-[32P]-labeled N14Y as substrate after 15 mins by PAGE analysis
T2 sequence (Q9NUW8 whole entry): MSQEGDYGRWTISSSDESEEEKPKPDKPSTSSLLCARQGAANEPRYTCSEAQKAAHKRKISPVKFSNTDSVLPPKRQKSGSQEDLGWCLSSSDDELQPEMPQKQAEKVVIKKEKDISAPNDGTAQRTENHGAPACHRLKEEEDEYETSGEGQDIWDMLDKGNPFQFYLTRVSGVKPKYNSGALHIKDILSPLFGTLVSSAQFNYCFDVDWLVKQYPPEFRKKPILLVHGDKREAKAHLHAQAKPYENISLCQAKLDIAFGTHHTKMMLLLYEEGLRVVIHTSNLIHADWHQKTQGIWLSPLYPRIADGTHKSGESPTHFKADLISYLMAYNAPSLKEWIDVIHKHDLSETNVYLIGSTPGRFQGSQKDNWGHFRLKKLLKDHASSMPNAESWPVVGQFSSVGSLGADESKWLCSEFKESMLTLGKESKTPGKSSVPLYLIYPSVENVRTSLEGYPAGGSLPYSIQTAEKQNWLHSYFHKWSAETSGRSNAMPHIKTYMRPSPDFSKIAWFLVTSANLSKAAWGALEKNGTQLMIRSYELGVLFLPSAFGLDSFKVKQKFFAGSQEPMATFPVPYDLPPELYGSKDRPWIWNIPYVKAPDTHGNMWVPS
How it was run: (§3)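 5'-32P-labeled N14Y (3'-phosphotyrosyl single-stranded oligo) at 1 nM with 10 pM recombinant TDP1, 15 min at room temperature. Three-fold dilutions up to 111 μM. Gels scanned and quantified by densitometry. Positive control: AM-8-3.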

[4] = target: T3, Tyrosyl-DNA phosphodiesterase 2 (Homo sapiens) (UniProt O95551); test: Inhibition of recombinant human TDP2 at 111 uM using alpha-[32P]-cordycepin-3'-labeled TY18 as substrate after 15 mins by PAGE analysis; how it was run: as §2
T3 sequence (whole entry): T1 sequence (O95551 whole entry)

[5] = target: T3, Tyrosyl-DNA phosphodiesterase 2 (Homo sapiens); test: as §1; how it was run: as §2
[6] = target: T2, Tyrosyl-DNA phosphodiesterase 1; test: Inhibition of recombinant TDP1 (unknown origin) at 111 uM using 5'-[32P]-labeled N14Y as substrate after 15 mins by PAGE analysis; how it was run: as §3
Homo sapiens = species on record: Homo sapiens; test: Inhibition of Top2 (unknown origin) assessed as decrease in relaxation of supercoiled pBR322 DNA at 25 uM
How it was run: (§4)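 Supercoiled pBR322 plasmid incubated with TOP1 or TOP2 enzyme, with or without test compound at 25 μM. Relaxed and supercoiled forms separated on agarose gel. Positive controls: camptothecin for TOP1, etoposide for TOP2.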

[7] = target: T4, DNA topoisomerase 1 (Homo sapiens) (UniProt P11387); test: Inhibition of Top1 (unknown origin) assessed as decrease in relaxation of supercoiled pBR322 DNA at 25 uM; how it was run: as §4
T4 sequence (whole entry): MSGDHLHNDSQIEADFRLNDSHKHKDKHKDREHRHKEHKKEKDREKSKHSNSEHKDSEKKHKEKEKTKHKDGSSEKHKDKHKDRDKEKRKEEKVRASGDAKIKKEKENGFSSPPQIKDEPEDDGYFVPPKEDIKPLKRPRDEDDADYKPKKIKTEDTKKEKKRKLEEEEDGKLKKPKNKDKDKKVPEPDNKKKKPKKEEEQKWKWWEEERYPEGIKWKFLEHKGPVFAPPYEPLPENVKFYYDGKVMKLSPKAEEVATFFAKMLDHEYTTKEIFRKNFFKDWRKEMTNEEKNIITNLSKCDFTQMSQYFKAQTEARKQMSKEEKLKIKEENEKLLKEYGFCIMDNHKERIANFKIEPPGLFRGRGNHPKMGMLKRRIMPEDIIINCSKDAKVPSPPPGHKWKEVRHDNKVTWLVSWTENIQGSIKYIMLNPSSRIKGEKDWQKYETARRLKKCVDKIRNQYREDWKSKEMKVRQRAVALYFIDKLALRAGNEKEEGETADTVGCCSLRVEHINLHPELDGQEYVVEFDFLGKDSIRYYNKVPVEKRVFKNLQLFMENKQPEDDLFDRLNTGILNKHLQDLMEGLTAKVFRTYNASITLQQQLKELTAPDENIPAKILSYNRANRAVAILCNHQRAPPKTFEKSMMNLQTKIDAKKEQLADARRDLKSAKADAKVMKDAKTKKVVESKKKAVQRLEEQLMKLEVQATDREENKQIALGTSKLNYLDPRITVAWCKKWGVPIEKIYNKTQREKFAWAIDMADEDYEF

[8] = target: DNA topoisomerase 2-alpha (Homo sapiens) (UniProt P11388); test: Poisoning activity at Top2alpha in human CCRF-CEM cells assessed as TOP2-DNA covalent cleavage complex up to 50 uM after 2 hrs by Western blot analysis based ICE assay; type: cell-based
Sequence of DNA topoisomerase 2-alpha (Homo sapiens) (P11388 whole entry): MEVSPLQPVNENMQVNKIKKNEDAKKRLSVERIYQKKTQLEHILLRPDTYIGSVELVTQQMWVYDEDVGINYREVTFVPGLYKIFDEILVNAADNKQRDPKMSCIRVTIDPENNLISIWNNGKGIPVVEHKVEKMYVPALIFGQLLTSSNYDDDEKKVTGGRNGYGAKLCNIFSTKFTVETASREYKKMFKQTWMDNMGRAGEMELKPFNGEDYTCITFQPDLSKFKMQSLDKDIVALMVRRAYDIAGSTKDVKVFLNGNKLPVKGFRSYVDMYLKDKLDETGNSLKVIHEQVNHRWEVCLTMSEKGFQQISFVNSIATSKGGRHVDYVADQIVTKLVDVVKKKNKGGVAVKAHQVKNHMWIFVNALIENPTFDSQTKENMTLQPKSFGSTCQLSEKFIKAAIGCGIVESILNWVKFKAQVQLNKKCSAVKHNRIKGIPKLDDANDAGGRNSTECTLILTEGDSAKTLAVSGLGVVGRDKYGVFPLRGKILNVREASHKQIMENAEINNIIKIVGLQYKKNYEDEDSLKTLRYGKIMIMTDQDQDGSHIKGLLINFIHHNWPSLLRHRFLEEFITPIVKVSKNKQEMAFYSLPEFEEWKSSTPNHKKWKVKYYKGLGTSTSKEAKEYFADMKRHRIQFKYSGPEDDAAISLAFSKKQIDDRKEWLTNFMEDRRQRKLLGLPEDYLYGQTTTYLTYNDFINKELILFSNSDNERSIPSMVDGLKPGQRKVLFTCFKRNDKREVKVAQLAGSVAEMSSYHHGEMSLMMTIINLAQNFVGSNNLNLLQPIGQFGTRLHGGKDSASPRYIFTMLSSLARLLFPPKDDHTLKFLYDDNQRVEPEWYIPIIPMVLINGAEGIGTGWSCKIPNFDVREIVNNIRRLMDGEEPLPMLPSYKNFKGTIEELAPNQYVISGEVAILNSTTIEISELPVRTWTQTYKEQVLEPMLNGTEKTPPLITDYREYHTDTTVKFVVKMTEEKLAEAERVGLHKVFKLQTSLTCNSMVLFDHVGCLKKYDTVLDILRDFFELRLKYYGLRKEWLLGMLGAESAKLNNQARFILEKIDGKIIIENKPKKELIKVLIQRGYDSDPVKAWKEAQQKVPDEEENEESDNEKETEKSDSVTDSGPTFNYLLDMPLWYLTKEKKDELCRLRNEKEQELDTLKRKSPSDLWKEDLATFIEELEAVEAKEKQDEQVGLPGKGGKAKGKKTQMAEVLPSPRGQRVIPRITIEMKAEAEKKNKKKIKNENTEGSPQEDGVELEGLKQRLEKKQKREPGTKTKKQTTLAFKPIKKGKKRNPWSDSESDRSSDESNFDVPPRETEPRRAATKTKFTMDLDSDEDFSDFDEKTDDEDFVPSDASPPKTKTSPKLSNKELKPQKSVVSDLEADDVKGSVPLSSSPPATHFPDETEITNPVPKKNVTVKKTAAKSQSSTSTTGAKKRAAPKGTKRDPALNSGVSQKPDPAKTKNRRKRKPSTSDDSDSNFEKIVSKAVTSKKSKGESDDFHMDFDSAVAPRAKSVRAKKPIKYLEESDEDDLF
How it was run: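 60×10^5 CCRF-CEM cells treated 2 h with compound at 10 or 50 μM, alone or combined with 10 μM etoposide, then lysed in 1% Sarkosyl. TOP2-DNA covalent complexes detected by ICE assay. Etoposide at 10 and 50 μM served as positive control.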

[9] = target: DNA topoisomerase 2-alpha (Homo sapiens) (UniProt P11388); test: Poisoning activity at Top2alpha in human CCRF-CEM cells assessed as TOP2-DNA covalent cleavage complex up to 100 uM after 2 hrs by Western blot analysis based ICE assay; type: cell-based
How it was run: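 ICE assay: 60×10^5 CCRF-CEM cells exposed to compound for 2 h, then lysed in 1% Sarkosyl to detect TOP2–DNA covalent cleavage complexes. Etoposide at 10 and 50 μM served as positive control, with one lane co-treated with 10 μM etoposide.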

Row | Compound | IC50 [1] [µM] | IC50 [2] [µM] | IC50 [3] [µM] | inhibition [4] [%] | inhibition [5] | inhibition [6] | inhibition (Homo sapiens) | inhibition [7] | Activity [8] | Activity [9]
1 | N#Cc1ccc2cc3c(=O)[nH]c(=O)nc-3n(-c3cccc(-c4nnn[nH]4)c3)c2c1 |  |  |  | 100 | Dose-dependent effect |  |  |  |  | 
2 | CCOC(=O)c1noc2c1C(=O)c1cccnc1C2=O | 1.9 | 2.1 |  | 100 | Dose-dependent effect | inactive | inactive | inactive | inactive | 
3 | Cc1oc2c(c1C(=O)OC[C@@H](O)CO)C(=O)c1ncccc1C2=O | 12 | 14 |  | 100 | Dose-dependent effect | inactive |  |  |  | 
4 | Cc1oc2c(c1C(=O)OCCc1cn(CCCO)nn1)C(=O)c1ncccc1C2=O | 66 | 72 |  |  |  | inactive |  |  |  | 
5 | CCOC(=O)c1noc2c1C(=O)c1ncccc1C2=O | 3.3 | 3.1 |  | 100 | Dose-dependent effect | inactive | inactive | inactive |  | 
6 | CCOC(=O)c1c(C)oc2c1C(=O)c1ncccc1C2=O | 11 | 22 |  |  |  | inactive | inactive | inactive |  | inactive
7 | Cc1oc2c(c1C(=O)OCCOCCO)C(=O)c1ncccc1C2=O | 22 | 13 |  |  |  | inactive |  |  |  | 
8 | COC(=O)c1c(C)oc2c1C(=O)c1ncccc1C2=O | 26 | 12 |  |  |  | inactive |  |  |  | 
9 | Cc1oc2c(c1C(=O)Oc1ccc(S(C)(=O)=O)cc1)C(=O)c1ncccc1C2=O | 14 | 16 |  |  |  | inactive |  |  |  | 
10 | Cc1oc2c(c1C(=O)OCCc1ccccc1)C(=O)c1ncccc1C2=O | 53 | 24 |  |  |  | inactive |  |  |  | 
11 | Cc1oc2c(c1C(=O)OCCCO)C(=O)c1ncccc1C2=O | 17 | 11 |  | 100 | Dose-dependent effect | inactive |  |  |  | 
12 | Cc1oc2c(c1C(=O)OCC(O)CO)C(=O)c1ncccc1C2=O (stereo not drawn) | 20 | 11 |  |  |  | inactive |  |  |  | 
13 | Cc1oc2c(c1C(=O)Oc1cccc(Cl)c1)C(=O)c1ncccc1C2=O | 14 | 11 |  |  |  | inactive |  |  |  | 

Further lines, with some results ahead:

Row | IC50 [1] [µM] | IC50 [2] [µM] | IC50 [3] [µM] | inhibition [4] [%] | inhibition [5] | inhibition [6] | inhibition (Homo sapiens) | inhibition [7] | Compound | Activity [8] | Activity [9]
14 | 22 | 24 | 38 |  |  |  |  |  | COC(=O)c1sccc1OC(=O)c1c(C)oc2c1C(=O)c1ncccc1C2=O |  | 
15 | 28 |  | 48 |  |  |  |  |  | Cc1oc2c(c1C(=O)Oc1ccc([N+](=O)[O-])cc1)C(=O)c1ncccc1C2=O |  | 
16 | 18 | 10 |  | 100 | Dose-dependent effect | inactive |  |  | Cc1oc2c(c1C(=O)Oc1ccccc1)C(=O)c1ncccc1C2=O |  | 
17 | 29 | 8.8 |  | 100 | Dose-dependent effect | inactive |  |  | Cc1oc2c(c1C(=O)Oc1cccc(O)c1)C(=O)c1ncccc1C2=O |  | 
18 | 20 | 9.8 |  | 100 | Dose-dependent effect | inactive |  |  | Cc1oc2c(c1C(=O)OCCO)C(=O)c1ncccc1C2=O |  | 
19 | 7.6 | 6.6 |  | 100 | Dose-dependent effect | inactive |  |  | Cc1oc2c(c1C(=O)Oc1ccccc1O)C(=O)c1ncccc1C2=O |  | 
20 | 45 | 19 |  |  |  | inactive |  |  | Cc1oc2c(c1C(=O)OCCCCCO)C(=O)c1ncccc1C2=O |  | 
21 | 11 | 7.5 |  |  |  | inactive |  |  | Cc1oc2c(c1C(=O)Oc1ccc(Cl)cc1)C(=O)c1ncccc1C2=O |  | 
22 | 43 | 38 |  |  |  | inactive |  |  | Cc1oc2c(c1C(=O)OCCC[n+]1ccc(N(C)C)cc1)C(=O)c1ncccc1C2=O |  | 
